ChEMBL document CHEMBL4014285, “Novel, highly potent systemic glucokinase activators for the treatment of Type 2 Diabetes Mellitus” (Bioorg Med Chem Lett, 2017)
The source made the active and inactive calls. The rule behind the calls is not given here.

Columns and labels:
Hexokinase-4 [1] = biological target: T1, Hexokinase-4 (Homo sapiens, UniProt P35557); assay: Activation of recombinant human glucokinase assessed as conversion of D-glucose to D-glucose-6-phosphate in presence of 10 mM glucose by G6PDH coupled spectrophotometric assay
T1 sequence (P35557 whole entry): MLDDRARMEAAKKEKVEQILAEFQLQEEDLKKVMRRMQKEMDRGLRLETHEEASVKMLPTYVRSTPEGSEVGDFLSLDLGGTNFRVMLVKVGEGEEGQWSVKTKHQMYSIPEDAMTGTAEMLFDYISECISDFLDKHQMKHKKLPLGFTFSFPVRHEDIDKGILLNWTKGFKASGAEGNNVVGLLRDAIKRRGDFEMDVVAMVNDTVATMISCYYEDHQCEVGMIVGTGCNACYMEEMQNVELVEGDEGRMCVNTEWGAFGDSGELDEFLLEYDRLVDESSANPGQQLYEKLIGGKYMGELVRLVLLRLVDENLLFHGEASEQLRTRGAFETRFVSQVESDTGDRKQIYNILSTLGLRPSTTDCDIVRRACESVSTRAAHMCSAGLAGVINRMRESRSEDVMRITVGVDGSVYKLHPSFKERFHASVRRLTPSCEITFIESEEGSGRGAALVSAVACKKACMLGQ
Procedure, shortened: (§1)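 Recombinant human GK; ATP-dependent D-glucose-6-phosphate formation from D-glucose at 2.5 or 10 mM, read by continuous glucose-6-phosphate dehydrogenase coupled spectrophotometry. Activators titrated at 1% DMSO final, DMSO as control. EC50 = concentration giving half of maximal increase in product formation; maximum activity expressed as percent velocity increase vs DMSO at saturating activator. Single titration.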

Hexokinase-4 [2] = biological target: T2, Hexokinase-4 (Rattus norvegicus, UniProt P17712); assay: Activation of glucokinase in rat INS-1 cells assessed as increase in D-2-deoxyglucose-6-phosphate level in presence of D-2-deoxyglucose by HILIC LC-MS method; type: cell-based
T2 sequence (P17712 whole entry): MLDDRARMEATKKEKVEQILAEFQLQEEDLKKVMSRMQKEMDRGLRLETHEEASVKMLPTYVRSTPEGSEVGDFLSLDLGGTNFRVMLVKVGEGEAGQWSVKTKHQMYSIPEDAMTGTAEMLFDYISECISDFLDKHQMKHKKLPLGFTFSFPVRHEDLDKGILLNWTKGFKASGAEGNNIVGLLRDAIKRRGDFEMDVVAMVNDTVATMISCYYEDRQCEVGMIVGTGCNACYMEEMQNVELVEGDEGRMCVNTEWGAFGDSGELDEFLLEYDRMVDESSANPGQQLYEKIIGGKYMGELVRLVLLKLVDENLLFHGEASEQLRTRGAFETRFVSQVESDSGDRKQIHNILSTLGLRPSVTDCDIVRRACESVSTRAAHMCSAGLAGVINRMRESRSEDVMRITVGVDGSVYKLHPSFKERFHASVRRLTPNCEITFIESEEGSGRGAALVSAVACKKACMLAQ
Procedure, shortened: (§2)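 GKACA cell assay in rat INS-1 Clone-13 insulinoma cells or freshly isolated primary rat hepatocytes; intracellular D-2-deoxyglucose-6-phosphate formed from exogenous D-2-deoxyglucose quantified by HILIC LC-MS; EC50 from a single titration.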

Hexokinase-4 [3] = biological target: T1, Hexokinase-4; assay: Activation of recombinant human glucokinase assessed as conversion of D-glucose to D-glucose-6-phosphate in presence of 2.5 mM glucose by G6PDH coupled spectrophotometric assay; procedure, shortened: as §1
Hexokinase-4 [4] = biological target: T2, Hexokinase-4; assay: Activation of glucokinase in primary rat hepatocytes assessed as increase in D-2-deoxyglucose-6-phosphate level in presence of D-2-deoxyglucose by HILIC LC-MS method; type: cell-based; procedure, shortened: as §2
[5] = biological target: T3, Hexokinase-4 (Homo sapiens) (UniProt P35557); assay: Activation of recombinant human glucokinase assessed as conversion of D-glucose to D-glucose-6-phosphate in presence of 10 mM glucose by G6PDH coupled spectrophotometric assay relative to control; procedure, shortened: as §1
T3 sequence (whole entry): T1 sequence (P35557 whole entry)

[6] = biological target: T3, Hexokinase-4 (Homo sapiens); assay: Activation of recombinant human glucokinase assessed as conversion of D-glucose to D-glucose-6-phosphate in presence of 2.5 mM glucose by G6PDH coupled spectrophotometric assay relative to control; procedure, shortened: as §1
Mus musculus [7] = assay: Antidiabetic activity in HFD-fed C57BL/6 mouse assessed as increase in plasma insulin level at 0.03 to 0.1 mg/kg, po; type: functional, organism-based
Procedure, shortened: (§3)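 C57BL/6 mice fed high fat diet for 3 weeks, baseline blood glucose ~200 mg/dl, dosed orally at 0.01, 0.03 and 0.1 mg/kg. Blood glucose followed from 30 min through 4 h post dose, with blood glucose AUC over the period; plasma insulin also measured.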

Mus musculus [8] = assay: Antidiabetic activity in HFD-fed C57BL/6 mouse assessed as reduction in blood glucose AUC at 0.03 to 0.1 mg/kg, po measured at 4 hrs post dose; type: functional, organism-based; procedure, shortened: as §3
Mus musculus [9] = assay: Antidiabetic activity in HFD-fed C57BL/6 mouse assessed as decrease in blood glucose level at 0.03 mg/kg, po measured after 30 mins; type: functional, organism-based; procedure, shortened: as §3

EC50 (Hexokinase-4 [1]) [nM]	EC50 (Hexokinase-4 [2]) [nM]	EC50 (Hexokinase-4 [3]) [nM]	EC50 (Hexokinase-4 [4]) [nM]	%max [5] [%]	%max [6] [%]	Compound	Activity (Mus musculus [7])	Activity (Mus musculus [8])	Activity (Mus musculus [9])
31	375	86	199	–	–	CN1C(=O)CCC1c1cc2[nH]c(-c3ccc(C(F)(F)F)cn3)cc2cc1Oc1ccc(S(C)(=O)=O)nc1 (single isomer, unassigned; ent-2)	–	–	–
–	–	–	–	193	784	CN1C(=O)CCC1c1cc2[nH]c(-c3ccccn3)cc2cc1Oc1ccc(S(C)(=O)=O)nc1 (single isomer, unassigned; ent-1)	Active	Active	Active
2.1	3.9	4.8	5.2	–	–	CN1C(=O)CCC1c1cc2[nH]c(-c3ccc(C(C)(C)O)cn3)cc2cc1Oc1ccc(S(C)(=O)=O)nc1 (stereo in doubt; 4)	–	–	–
–	–	–	–	174	764	CN1C(=O)CCC1c1cc2[nH]c(-c3ccc(C(F)(F)F)cn3)cc2cc1Oc1ccc(S(C)(=O)=O)nc1 (stereo in doubt; 5)	–	–	–
–	–	–	–	132	581	CN1C(=O)CCC1c1cc2[nH]c(-c3ccc(C(C)(C)O)cn3)cc2cc1Oc1ccc(S(C)(=O)=O)nc1 (stereo in doubt; 4-en)	–	–	–
–	–	–	–	155	577	CN1C(=O)CCC1c1cc2[nH]c(-c3cnccn3)cc2cc1Oc1ccc(S(C)(=O)=O)nc1 (stereo in doubt; 3-en) [listing 2 of 2 here]	–	–	–

The next lines start with the molecule.

Compound	EC50 (Hexokinase-4 [1]) [nM]	EC50 (Hexokinase-4 [2]) [nM]	EC50 (Hexokinase-4 [3]) [nM]	EC50 (Hexokinase-4 [4]) [nM]	%max [5] [%]	%max [6] [%]	Activity (Mus musculus [7])	Activity (Mus musculus [8])	Activity (Mus musculus [9])
Cc1cnc(-c2cc3cc(Oc4ccc(S(C)(=O)=O)nc4)c(C4CCC(=O)N4C)cc3[nH]2)s1 (single isomer, unassigned) [listing 1 of 2 here]	–	–	–	–	168	620	–	–	–
Cc1cnc(-c2cc3cc(Oc4ccc(S(C)(=O)=O)nc4)c(C4CCC(=O)N4C)cc3[nH]2)s1 (stereo in doubt; 2-en)	–	–	–	–	132	482	–	–	–
CCS(=O)(=O)c1ccc(Oc2cc3cc(-c4ccc(C(F)(F)F)cn4)[nH]c3cc2C2CCC(=O)N2C)cc1 (centres undefined)	1.4	1.7	2	174	158	602	–	–	–
CN1C(=O)CCC1c1cc2[nH]c(-c3cnccn3)cc2cc1Oc1ccc(S(C)(=O)=O)nc1 (stereo in doubt; 3)	–	–	–	–	188	713	–	–	–
CN1C(=O)CCC1c1cc2[nH]c(-c3cnccn3)cc2cc1Oc1ccc(S(C)(=O)=O)nc1 (stereo in doubt; 3-en) [listing 1 of 2 here]	18	247	48	1510	–	–	–	–	–
Cc1cnc(-c2cc3cc(Oc4ccc(S(C)(=O)=O)nc4)c(C4CCC(=O)N4C)cc3[nH]2)s1 (single isomer, unassigned) [listing 2 of 2 here]	3.8	21	4.5	16	–	–	–	–	–
